Results: ChEMBL document CHEMBL2424622, “Development of amino-pyrimidine inhibitors of c-Jun N-terminal kinase (JNK): kinase profiling guided optimization of a 1,2,3-benzotriazole lead” (Bioorg Med Chem Lett, 2013)

What was measured:
[1] = target: T1, Ephrin type-A receptor 3 (Homo sapiens) (UniProt P29320); test: Competitive binding affinity to EPHA3 (unknown origin) at 10 uM in presence of ATP relative to control
T1 sequence (whole entry): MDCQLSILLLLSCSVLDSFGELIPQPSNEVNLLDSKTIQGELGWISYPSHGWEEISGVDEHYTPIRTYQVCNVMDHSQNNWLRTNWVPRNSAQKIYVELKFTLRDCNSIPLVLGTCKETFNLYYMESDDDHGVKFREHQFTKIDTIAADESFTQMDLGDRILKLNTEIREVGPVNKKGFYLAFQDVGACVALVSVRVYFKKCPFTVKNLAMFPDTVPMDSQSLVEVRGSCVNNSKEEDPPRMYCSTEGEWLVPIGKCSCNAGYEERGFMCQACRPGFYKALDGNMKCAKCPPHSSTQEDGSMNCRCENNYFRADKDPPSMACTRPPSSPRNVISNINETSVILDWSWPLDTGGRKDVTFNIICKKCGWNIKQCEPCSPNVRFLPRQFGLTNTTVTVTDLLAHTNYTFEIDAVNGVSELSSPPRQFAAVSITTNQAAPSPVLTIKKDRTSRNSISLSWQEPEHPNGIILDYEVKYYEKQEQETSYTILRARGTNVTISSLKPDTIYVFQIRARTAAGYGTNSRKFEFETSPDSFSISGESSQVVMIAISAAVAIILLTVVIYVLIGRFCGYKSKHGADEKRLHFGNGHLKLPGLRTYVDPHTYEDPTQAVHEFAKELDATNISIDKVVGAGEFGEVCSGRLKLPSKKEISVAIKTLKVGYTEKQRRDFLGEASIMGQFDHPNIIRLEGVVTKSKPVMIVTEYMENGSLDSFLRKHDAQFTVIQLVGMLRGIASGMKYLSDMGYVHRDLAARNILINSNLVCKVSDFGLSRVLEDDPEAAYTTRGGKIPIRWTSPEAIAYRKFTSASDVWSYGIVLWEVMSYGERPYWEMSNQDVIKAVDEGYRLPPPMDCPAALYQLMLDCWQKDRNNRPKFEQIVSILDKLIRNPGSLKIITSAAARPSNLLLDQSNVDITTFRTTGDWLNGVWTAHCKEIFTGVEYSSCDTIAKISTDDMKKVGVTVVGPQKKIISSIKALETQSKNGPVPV
In short: (§1)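 In vitro ATP-site competition binding assay, part of profiling against a diverse panel of 128 kinases. Each compound was tested at a single concentration of 10 µM. Kinome selectivity was summarized as S15 selectivity scores.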

[2] = target: Ribosomal protein S6 kinase alpha-2 (Homo sapiens) (UniProt Q15349); test: Competitive binding affinity to RPS6KA2 kinase domain 1 (unknown origin) at 10 uM in presence of ATP relative to control
In short: (§2)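 In vitro ATP-site competition binding assay across a diverse panel of 128 kinases, with each compound tested at a single concentration. Kinase binding is expressed relative to control.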

[3] = test system: Serine/threonine-protein kinase B-raf (Homo sapiens), P15056 [V600E]; test: Competitive binding affinity to BRAF V600E mutant (unknown origin) at 10 uM in presence of ATP relative to control
[4] = target: T2, Tyrosine-protein kinase ITK/TSK (Homo sapiens) (UniProt Q08881); test: Competitive binding affinity to ITK (unknown origin) at 10 uM in presence of ATP relative to control; in short: as §1
T2 sequence (whole entry): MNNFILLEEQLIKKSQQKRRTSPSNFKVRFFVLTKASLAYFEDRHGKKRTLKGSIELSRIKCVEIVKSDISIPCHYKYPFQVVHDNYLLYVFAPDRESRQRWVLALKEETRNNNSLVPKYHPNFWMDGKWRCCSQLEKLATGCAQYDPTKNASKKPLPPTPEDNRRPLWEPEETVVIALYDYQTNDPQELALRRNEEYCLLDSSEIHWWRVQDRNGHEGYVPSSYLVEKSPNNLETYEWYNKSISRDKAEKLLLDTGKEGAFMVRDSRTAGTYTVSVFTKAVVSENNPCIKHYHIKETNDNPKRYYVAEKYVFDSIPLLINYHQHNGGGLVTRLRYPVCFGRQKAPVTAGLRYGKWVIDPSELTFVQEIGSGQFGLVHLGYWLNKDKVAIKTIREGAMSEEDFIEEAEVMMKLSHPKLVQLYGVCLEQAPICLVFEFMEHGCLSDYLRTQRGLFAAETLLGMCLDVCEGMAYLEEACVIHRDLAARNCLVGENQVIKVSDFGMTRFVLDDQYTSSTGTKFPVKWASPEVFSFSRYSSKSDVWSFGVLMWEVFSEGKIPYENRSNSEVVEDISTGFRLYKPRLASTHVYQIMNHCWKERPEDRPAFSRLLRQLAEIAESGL

[5] = target: Tyrosine-protein kinase CSK (Homo sapiens) (UniProt P41240); test: Competitive binding affinity to CSK (unknown origin) at 10 uM in presence of ATP relative to control
[6] = target: STE20-like serine/threonine-protein kinase (Homo sapiens) (UniProt Q9H2G2); test: Competitive binding affinity to SLK (unknown origin) at 10 uM in presence of ATP relative to control
Sequence of STE20-like serine/threonine-protein kinase (Homo sapiens) (Q9H2G2 whole entry, looked up): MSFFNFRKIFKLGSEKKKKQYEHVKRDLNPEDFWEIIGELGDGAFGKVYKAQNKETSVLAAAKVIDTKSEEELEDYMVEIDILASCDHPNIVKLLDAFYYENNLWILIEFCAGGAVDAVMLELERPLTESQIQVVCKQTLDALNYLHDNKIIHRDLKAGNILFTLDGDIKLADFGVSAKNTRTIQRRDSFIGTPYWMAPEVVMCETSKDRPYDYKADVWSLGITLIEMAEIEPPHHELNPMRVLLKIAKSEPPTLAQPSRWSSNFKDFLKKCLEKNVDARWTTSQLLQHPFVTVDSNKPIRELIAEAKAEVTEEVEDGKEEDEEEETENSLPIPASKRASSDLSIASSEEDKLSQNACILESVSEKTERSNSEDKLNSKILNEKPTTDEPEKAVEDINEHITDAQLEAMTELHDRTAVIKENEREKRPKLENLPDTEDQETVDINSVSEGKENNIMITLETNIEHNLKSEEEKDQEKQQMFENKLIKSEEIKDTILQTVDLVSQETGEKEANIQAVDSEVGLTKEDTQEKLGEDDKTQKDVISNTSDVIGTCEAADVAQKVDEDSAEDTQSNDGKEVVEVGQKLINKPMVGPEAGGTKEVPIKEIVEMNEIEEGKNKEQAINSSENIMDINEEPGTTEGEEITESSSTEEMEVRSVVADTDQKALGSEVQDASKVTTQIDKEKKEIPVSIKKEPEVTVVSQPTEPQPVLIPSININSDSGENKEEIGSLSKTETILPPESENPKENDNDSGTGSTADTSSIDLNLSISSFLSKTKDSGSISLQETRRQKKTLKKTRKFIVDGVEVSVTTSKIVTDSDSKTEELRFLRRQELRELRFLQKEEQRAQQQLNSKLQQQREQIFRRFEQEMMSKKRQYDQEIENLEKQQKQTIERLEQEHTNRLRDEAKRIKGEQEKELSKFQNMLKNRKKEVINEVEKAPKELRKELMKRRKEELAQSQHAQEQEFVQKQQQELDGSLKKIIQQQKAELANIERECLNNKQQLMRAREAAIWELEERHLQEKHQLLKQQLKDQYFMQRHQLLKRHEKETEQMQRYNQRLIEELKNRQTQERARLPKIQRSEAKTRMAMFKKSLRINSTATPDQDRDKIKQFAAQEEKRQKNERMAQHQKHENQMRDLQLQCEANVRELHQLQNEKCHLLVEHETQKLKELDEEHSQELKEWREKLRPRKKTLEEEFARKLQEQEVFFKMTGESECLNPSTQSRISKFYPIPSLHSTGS
In short: (§3)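 In vitro ATP-site competition binding assay across a diverse panel of 128 kinases, with compound tested at a single concentration. Kinase selectivity scores (S15) were calculated from the panel profiles.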

[7] = target: Ephrin type-A receptor 5 (Homo sapiens) (UniProt P54756); test: Competitive binding affinity to EPHA5 (unknown origin) at 10 uM in presence of ATP relative to control; in short: as §1
Sequence of Ephrin type-A receptor 5 (Homo sapiens) (P54756 whole entry): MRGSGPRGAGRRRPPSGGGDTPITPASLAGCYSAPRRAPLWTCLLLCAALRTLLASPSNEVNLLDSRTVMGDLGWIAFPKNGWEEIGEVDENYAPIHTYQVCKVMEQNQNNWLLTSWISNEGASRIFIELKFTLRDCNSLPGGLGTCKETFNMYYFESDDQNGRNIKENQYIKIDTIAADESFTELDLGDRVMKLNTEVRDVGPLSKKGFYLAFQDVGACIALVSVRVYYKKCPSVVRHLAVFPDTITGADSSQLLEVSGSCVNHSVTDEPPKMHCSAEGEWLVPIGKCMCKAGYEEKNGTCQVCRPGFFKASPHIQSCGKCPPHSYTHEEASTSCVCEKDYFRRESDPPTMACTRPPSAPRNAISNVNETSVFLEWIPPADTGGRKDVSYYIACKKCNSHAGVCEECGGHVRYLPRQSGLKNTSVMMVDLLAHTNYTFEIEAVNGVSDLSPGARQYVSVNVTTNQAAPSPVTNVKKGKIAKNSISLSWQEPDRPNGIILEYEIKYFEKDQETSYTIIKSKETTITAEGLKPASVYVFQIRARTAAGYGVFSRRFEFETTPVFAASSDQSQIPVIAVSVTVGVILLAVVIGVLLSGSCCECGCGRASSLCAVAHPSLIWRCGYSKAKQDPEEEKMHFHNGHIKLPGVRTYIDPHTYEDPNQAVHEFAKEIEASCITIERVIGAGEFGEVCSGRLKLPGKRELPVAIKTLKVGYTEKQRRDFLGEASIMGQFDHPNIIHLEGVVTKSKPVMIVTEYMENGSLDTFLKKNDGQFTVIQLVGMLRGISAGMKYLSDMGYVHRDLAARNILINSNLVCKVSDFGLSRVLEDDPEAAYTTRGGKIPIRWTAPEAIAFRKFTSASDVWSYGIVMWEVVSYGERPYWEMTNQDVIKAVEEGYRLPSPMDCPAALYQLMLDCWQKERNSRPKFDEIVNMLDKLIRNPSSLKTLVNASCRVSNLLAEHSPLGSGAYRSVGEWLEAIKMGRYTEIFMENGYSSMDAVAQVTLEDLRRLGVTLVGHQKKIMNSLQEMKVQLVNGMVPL

[8] = target: Protein-tyrosine kinase 2-beta (Homo sapiens) (UniProt Q14289); test: Competitive binding affinity to PTK2B (unknown origin) at 10 uM in presence of ATP relative to control; in short: as §3
Sequence of Protein-tyrosine kinase 2-beta (Homo sapiens) (Q14289 whole entry, looked up, canonical isoform): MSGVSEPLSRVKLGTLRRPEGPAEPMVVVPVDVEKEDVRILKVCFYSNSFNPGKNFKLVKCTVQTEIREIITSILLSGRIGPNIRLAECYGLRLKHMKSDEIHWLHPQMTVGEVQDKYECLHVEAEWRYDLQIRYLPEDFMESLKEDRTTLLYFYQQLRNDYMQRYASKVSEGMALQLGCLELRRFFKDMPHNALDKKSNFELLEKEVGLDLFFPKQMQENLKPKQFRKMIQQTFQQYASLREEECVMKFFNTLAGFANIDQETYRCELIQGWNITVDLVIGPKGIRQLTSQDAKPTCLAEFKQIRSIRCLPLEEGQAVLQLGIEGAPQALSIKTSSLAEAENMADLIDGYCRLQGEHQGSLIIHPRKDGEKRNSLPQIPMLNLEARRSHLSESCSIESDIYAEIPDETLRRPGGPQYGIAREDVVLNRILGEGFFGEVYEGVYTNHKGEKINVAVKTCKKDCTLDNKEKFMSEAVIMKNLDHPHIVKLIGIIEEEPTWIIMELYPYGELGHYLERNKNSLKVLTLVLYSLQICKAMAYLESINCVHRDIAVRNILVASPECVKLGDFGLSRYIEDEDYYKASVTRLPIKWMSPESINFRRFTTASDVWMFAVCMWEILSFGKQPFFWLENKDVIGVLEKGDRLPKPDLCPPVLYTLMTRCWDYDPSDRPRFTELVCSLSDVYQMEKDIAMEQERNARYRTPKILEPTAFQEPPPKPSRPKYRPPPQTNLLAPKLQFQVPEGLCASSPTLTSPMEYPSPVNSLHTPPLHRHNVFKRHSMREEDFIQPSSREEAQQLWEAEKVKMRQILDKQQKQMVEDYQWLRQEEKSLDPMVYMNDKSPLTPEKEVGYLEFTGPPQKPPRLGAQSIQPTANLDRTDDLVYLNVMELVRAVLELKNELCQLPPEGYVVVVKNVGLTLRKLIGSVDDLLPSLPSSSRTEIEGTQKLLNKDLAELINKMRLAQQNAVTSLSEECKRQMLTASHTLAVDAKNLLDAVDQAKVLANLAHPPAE

[9] = target: Phosphorylase b kinase gamma catalytic chain, skeletal muscle/heart isoform (Homo sapiens) (UniProt Q16816); test: Competitive binding affinity to PHKG1 (unknown origin) at 10 uM in presence of ATP relative to control; in short: as §3
[10] = target: Mitogen-activated protein kinase 14 (Homo sapiens, UniProt Q16539); test: Competitive binding affinity to p38-alpha (unknown origin) at 10 uM in presence of ATP relative to control; in short: as §3
[11] = target: Calcium/calmodulin-dependent protein kinase type II subunit delta (Homo sapiens) (UniProt Q13557); test: Competitive binding affinity to CAMK2D (unknown origin) at 10 uM in presence of ATP relative to control
[12] = target: Mast/stem cell growth factor receptor Kit (Homo sapiens) (UniProt P10721); test: Competitive binding affinity to KIT (unknown origin) at 10 uM in presence of ATP relative to control; in short: as §1
Sequence of Mast/stem cell growth factor receptor Kit (Homo sapiens) (P10721 whole entry): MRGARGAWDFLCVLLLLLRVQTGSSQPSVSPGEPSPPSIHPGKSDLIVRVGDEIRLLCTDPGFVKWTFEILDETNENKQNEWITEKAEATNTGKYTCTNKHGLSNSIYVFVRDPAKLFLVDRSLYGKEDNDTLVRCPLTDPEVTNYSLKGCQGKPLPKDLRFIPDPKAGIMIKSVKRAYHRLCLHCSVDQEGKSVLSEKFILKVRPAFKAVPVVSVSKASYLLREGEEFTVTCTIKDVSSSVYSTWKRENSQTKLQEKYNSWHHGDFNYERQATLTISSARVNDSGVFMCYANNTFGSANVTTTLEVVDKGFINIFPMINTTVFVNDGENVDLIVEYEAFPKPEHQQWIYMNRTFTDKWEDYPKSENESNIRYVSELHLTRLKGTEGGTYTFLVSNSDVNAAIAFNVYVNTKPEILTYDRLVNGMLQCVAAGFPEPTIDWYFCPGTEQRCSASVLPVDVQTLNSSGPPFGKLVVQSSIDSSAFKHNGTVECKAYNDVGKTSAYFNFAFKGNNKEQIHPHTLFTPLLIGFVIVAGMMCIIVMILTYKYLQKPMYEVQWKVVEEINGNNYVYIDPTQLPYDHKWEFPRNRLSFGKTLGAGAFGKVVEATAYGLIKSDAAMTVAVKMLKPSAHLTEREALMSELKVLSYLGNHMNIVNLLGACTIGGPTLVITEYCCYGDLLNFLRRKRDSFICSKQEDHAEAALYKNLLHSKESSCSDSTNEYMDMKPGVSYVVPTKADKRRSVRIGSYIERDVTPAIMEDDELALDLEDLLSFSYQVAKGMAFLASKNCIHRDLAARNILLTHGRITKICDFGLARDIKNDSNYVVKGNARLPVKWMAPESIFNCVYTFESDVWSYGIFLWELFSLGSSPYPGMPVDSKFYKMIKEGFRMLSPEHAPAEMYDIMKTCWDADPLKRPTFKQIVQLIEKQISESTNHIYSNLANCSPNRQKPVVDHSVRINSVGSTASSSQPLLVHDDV

[13] = target: Mitogen-activated protein kinase kinase kinase 4 (Homo sapiens) (UniProt Q9Y6R4); test: Competitive binding affinity to MAP3K4 (unknown origin) at 10 uM in presence of ATP relative to control; in short: as §1
[14] = target: Death-associated protein kinase 3 (Homo sapiens, UniProt O43293); test: Competitive binding affinity to DAPK3 (unknown origin) at 10 uM in presence of ATP relative to control; in short: as §2
[15] = target: Cyclin-dependent kinase 16 (Homo sapiens) (UniProt Q00536); test: Competitive binding affinity to PCTK1 (unknown origin) at 10 uM in presence of ATP relative to control; in short: as §3
Sequence of Cyclin-dependent kinase 16 (Homo sapiens) (Q00536 whole entry): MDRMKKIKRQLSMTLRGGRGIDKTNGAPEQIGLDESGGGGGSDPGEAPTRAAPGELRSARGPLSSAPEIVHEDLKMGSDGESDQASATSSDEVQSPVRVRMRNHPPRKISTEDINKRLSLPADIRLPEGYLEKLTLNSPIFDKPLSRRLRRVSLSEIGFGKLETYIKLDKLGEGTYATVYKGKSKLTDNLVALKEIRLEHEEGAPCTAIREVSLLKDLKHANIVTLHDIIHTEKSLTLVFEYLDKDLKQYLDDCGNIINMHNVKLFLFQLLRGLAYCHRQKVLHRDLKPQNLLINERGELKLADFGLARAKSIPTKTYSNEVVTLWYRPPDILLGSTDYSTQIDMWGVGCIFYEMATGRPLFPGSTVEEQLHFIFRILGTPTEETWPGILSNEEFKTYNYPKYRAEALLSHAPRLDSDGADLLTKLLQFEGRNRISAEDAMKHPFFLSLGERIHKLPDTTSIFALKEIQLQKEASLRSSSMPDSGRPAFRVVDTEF

Row | inhibition [1] [%] | inhibition [2] [%] | inhibition [3] [%] | inhibition [4] [%] | inhibition [5] [%] | inhibition [6] [%] | inhibition [7] [%] | inhibition [8] [%] | inhibition [9] [%] | inhibition [10] [%] | inhibition [11] [%] | inhibition [12] [%] | inhibition [13] [%] | inhibition [15] [%] | Compound | inhibition [14] [%]
1 | 93 | 99 | < 50 | 96 | < 50 | 99 | < 50 | 77 | 77 | < 50 | 91 | 98 | 100 | 100 | O[C@H]1CC[C@H](Nc2nccc(-c3n[nH]c4ccccc34)n2)CC1 | 96
2 | 82 | 91 | < 50 | < 50 | < 50 | < 50 | < 50 | < 50 | 93 | < 50 | 83 | 72 | 84 | 100 | N[C@H]1CC[C@H](Nc2nccc(-n3nnc4ccccc43)n2)CC1 | 95
3 | < 50 | < 50 | < 50 | < 50 | < 50 | < 50 | < 50 | < 50 | < 50 | < 50 | 85 | 72 | < 50 | 99 | O[C@H]1CC[C@H](Nc2nccc(-n3ccc4ccccc43)n2)CC1 | < 50
4 | < 50 | 100 | < 50 | < 50 | < 50 | < 50 | < 50 | < 50 | < 50 | < 50 | < 50 | 67 | < 50 | 91 | O=C([C@H]1CC[C@H](Nc2nccc(-n3nnc4ccccc43)n2)CC1)N1CCOCC1 | 64
5 | < 50 | 95 | < 50 | < 50 | < 50 | < 50 | < 50 | < 50 | < 50 | < 50 | 74 | 86 | < 50 | 100 | O[C@H]1CC[C@H](Nc2nccc(-n3nnc4ccccc43)n2)CC1 | 93
6 | < 50 | 73 | < 50 | < 50 | < 50 | < 50 | < 50 | < 50 | < 50 | < 50 | 93 | 91 | < 50 | 99 | O[C@H]1CC[C@H](Nc2nccc(-n3ncc4ccccc43)n2)CC1 | < 50
7 |  |  |  |  |  |  |  |  |  | > 85 |  |  |  |  | CS(=O)(=O)CCCOc1cccc2c1ccn2-c1ccnc(N[C@H]2CC[C@H](C(=O)N3CCC(O)CC3)CC2)n1 | > 85
